# Measured values as given in article PMC5224883 (Chemistry (Weinheim an der Bergstrasse, Germany), 2016).
# Tests used:
# CXCR4 = CXCR4 (Homo sapiens, UniProt P61073); assay: Chemokine-induced calcium signalling assay; format: cell-based; conditions: read-out: Ca^2+ flux IC50 CXCR4; CXCR4-positive U87 cell line, CXCL12 (SDF-1) induced Ca^2+ signalling, triplicate average
# [1] = Cyclic voltammetry of copper acetate complexes; format: physicochemical; conditions: 1 mM in acetonitrile, 0.1 M TBAPF6, 200 mV/s, vs SHE
# Summary of the method: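 Working electrode was a Pt button, with a Pt-wire counter electrode and an Ag-wire pseudo-reference electrode. Tests were run under N2. Potentials were referenced to SHE using ferrocene as an internal standard (+0.400 V versus SHE). Samples were Cu2+ acetate complexes.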
# Chain of CXCR4 (P61073 whole entry): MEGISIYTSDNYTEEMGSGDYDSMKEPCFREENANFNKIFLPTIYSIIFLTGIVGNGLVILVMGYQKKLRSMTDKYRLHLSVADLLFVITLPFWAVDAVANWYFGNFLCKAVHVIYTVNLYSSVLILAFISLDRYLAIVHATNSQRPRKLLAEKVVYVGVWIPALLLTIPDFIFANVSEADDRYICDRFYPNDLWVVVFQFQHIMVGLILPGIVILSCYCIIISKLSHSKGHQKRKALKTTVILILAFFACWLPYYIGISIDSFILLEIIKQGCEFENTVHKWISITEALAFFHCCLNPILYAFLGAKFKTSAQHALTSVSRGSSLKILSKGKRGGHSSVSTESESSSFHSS
structure (smiles),measurement,setting,value
CC(=O)[O-].[Cu+2].c1ccc(CN2CCCN3CCN(CCCN(Cc4ccccc4)CC3)CC2)cc1 [[Cu5(OAc)]^+],IC50,CXCR4,156 nM
same,Eox (Cu^2+/3+),[1],+1.516 V
same,Ered (Cu^2+/+),[1],−0.641 V
same,Eox (^Cu+/2+),[1]; return oxidation,−0.156 V
